One data set has as its system Cytomegalovirus. The data set is described as follows: Antiviral activity against Cytomegalovirus VR-538 infected in human HFF1 cells assessed as inhibition of virus-induced plaque formation/cytopathogenicity. Type of data set: functional. To be noted: Human betaherpesvirus 5, VR-538, HFF-1; read-out: ID50 (the source's name). The method in brief:
(§1)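 Cell monolayers infected at MOI 0.1 and treated with compound at 25 to 200 μg/mL. Compounds dissolved in DMSO, diluted in maintenance medium (DMEM, 2% heat-inactivated FCS), final DMSO at most 0.01%. Acyclovir is the reference. ID50 is the concentration giving 50% reduction of plaque formation or virus-induced cytopathogenicity, from dose–response curves by linear regression. Values are the mean of three separate assays.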
(In general: Protection from cytopathic effect is a common read-out in antiviral testing.)

Data set [1] in a line: Cytotoxicity against African green monkey Vero cells after 24 hrs by MTT assay. Type of data set: cell-based. To be noted: chlorocebus sabaeus. In general terms: Tetrazolium dyes change colour on reduction, which living cells bring about.
The nature of data set [2]: Cytotoxicity against human Hep2 cells after 24 hrs by MTT assay. Type of data set: cell-based, HEp-2.
The subject of a further data set is Echovirus E9. The experiment in a line: Antiviral activity against Human echovirus type 9 VR-1050 infected in African green monkey Vero cells assessed as inhibition of virus-induced plaque formation/cytopathogenicity. The data set is classed as functional. As to conditions: Enterovirus B, VR-1050, Vero; read-out: ID50 (the source's name). The method in brief:
as §1

In a further data set the test system is Human alphaherpesvirus 2. The data set is described as follows: Antiviral activity against Herpes simplex type 2 VR-734 infected in African green monkey Vero cells assessed as inhibition of virus-induced plaque formation/cytopathogenicity. Type of data set: functional. To be noted: Human alphaherpesvirus 2, VR-734, Vero; read-out: ID50 (the source's name). The method in brief: as §1

For data set [3], the system named is Human poliovirus 1 strain Sabin. The data set is described as follows: Antiviral activity against Poliovirus type 1 Sabin VR-1562 infected in African green monkey Vero cells assessed as inhibition of virus-induced plaque formation/cytopathogenicity. To be noted: Enterovirus C, VR-1562, Vero; read-out: ID50 (the source's name). The data set is classed as functional. A digest of the protocol: as §1

The test system of the next data set is Coxsackievirus B3. The experiment in a line: Antiviral activity against Coxsackie type B3 virus VR-1034 infected in African green monkey Vero cells assessed as inhibition of virus-induced plaque formation/cytopathogenicity. To be noted: Enterovirus B, VR-1034, Vero; read-out: ID50 (the source's name). Type of data set: functional. A digest of the protocol:
as §1

For another data set, the system named is Human adenovirus 5. The experiment in a line: Antiviral activity against Adenovirus type 5 VR-1523 infected in human Hep2 cells assessed as inhibition of virus-induced plaque formation/cytopathogenicity. As to conditions: Human mastadenovirus C, VR-1523, HEp-2; read-out: ID50 (the source's name). Type of data set: functional. The method in brief: as §1
Data set [4] is described as follows: Cytotoxicity against human HFF1 cells after 24 hrs by MTT assay. The data set is classed as cell-based, HFF-1.
A further data set has as its system Human adenovirus 2. The data set is described as follows: Antiviral activity against Adenovirus type 2 VR-1080 infected in human Hep2 cells assessed as inhibition of virus-induced plaque formation/cytopathogenicity. As to conditions: Human mastadenovirus C, VR-1080, HEp-2; read-out: ID50 (the source's name). The data set is classed as functional. The method in brief: as §1

Data set [5] has as its system Human alphaherpesvirus 1. The experiment in a line: Antiviral activity against Herpes simplex type 1 VR-260 infected in African green monkey Vero cells assessed as inhibition of virus-induced plaque formation/cytopathogenicity. Type of data set: functional. As to conditions: Human alphaherpesvirus 1, VR-260, Vero; read-out: ID50 (the source's name). A digest of the protocol: as §1

The test system of data set [6] is Human alphaherpesvirus 1. The experiment in a line: Antiviral activity against Herpes simplex type 1 VR-260 infected in African green monkey Vero cells assessed as inhibition of virus replication at 5 times ID50 treated 2 hrs after virus adsorption period measured after 12 hrs by plaque assay. Type of data set: functional, organism-based. A digest of the protocol: (§2)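 Confluent Vero monolayers infected with HSV-1 at MOI 0.1, 2 h adsorption at 4 °C for synchronous replication. Inoculum then removed and fresh medium with or without compound added at various times after adsorption. Incubation at 37 °C for 12 h, cultures frozen, virus yield titrated by plaque assay. Mean ± SEM of three separate assays.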

Data set [7] deals with Human alphaherpesvirus 1. The experiment in a line: Antiviral activity against Herpes simplex type 1 VR-260 infected in African green monkey Vero cells assessed as protection of host cells from viral infection […] by plaque assay. Type of data set: functional, organism-based.
Data set [8] has as its system Human alphaherpesvirus 1. The data set is described as follows: Antiviral activity against Herpes simplex type 1 VR-260 infected in African green monkey Vero cells assessed as virucidal activity at 5 times ID50 after 1 hr by plaque assay. Type of data set: functional, organism-based. A digest of the protocol: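 HSV-1 suspension (10⁶ PFU/mL) mixed 1:1 by volume with DMEM containing compound at 5× ID50, held 1 h at 37 °C. Residual infectivity measured by plaque assay on Vero cells after diluting below the inhibitory concentration.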

Data set [9] has as its system Human alphaherpesvirus 1. The data set is described as follows: Antiviral activity against Herpes simplex type 1 VR-260 infected in African green monkey Vero cells assessed as inhibition of virus replication at 5 times ID50 treated 1 hr after virus adsorption period measured after 12 hrs by plaque assay. The data set is classed as functional, organism-based. The method in brief:
as §2

In data set [10] the test system is Human alphaherpesvirus 1. The data set is described as follows: Antiviral activity against Herpes simplex type 1 VR-260 infected in African green monkey Vero cells assessed as reduction of virus yield at 5 times ID50 treated 2 hrs after virus adsorption period measured after 12 hrs by plaque assay. The data set is classed as functional, organism-based. The method in brief:
as §2

Data set [11] has as its system Human alphaherpesvirus 1. The data set is described as follows: Inhibition of Herpes simplex type 1 VR-260 adsorption in African green monkey Vero cells assessed as cell-associated viral activity at 5 times ID50 after 120 mins by plaque assay. The data set is classed as functional, organism-based. The method in brief:
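Infective center assay. HSV-1 (10⁶ PFU/mL) preincubated 60 min at 37 °C with compound, chilled to 4 °C, then added to a Vero suspension (10⁶ cells/mL) precooled ≥1 h at 4 °C. Adsorption for 120 min at 4 °C. Cells washed three times with cold DMEM, serially diluted and plaque assayed for cell-associated virus.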

By CC50 is commonly meant the concentration that lowers cell viability or growth by half.

≈ marks a conversion by molar mass, not a printed value. Calls of active or inactive are those of the source. The calls are words filed in the database; no cut-off is given here.

Turning to `CCCCOC(=O)CCc1ccc(O)c(O)c1`, the IC50 was 25 µg/mL (≈ 105 µM) with Cytomegalovirus; more than 200 µg/mL with Echovirus E9; more than 200 µg/mL in the data set on Human alphaherpesvirus 2; more than 200 µg/mL in [3]; 100 µg/mL (≈ 420 µM) in the data set on Coxsackievirus B3; more than 200 µg/mL in the data set with Human adenovirus 5. In addition, the IC50 in the data set with Human adenovirus 2 and in the data set with Human alphaherpesvirus 1 [5] was more than 200 µg/mL throughout. The CC50 at 24 h was determined as 200 µg/mL (≈ 839 µM) in data set [1], 200 µg/mL (≈ 839 µM) in data set [2] and 100 µg/mL (≈ 420 µM) in data set [4].

In the case of `CCCOC(=O)CCc1ccc(O)c(O)c1`, the CC50 at 24 h in data set [1] and in [2] was more than 200 µg/mL throughout. Besides, the IC50 (with Echovirus E9; in data set [3]; in the data set with Coxsackievirus B3; in the data set on Human adenovirus 5; with Human adenovirus 2; in the data set with Human alphaherpesvirus 1 [5]) was more than 200 µg/mL throughout.

Regarding `CC(=O)OCCc1ccc(O)c(O)c1`, the IC50 with Cytomegalovirus is more than 50 µg/mL; in the data set with Echovirus E9, more than 100 µg/mL; in the data set with Human alphaherpesvirus 2 it was 40 µg/mL (≈ 204 µM); in [3] it was more than 100 µg/mL; in the data set on Coxsackievirus B3 it was 50 µg/mL (≈ 255 µM); in the data set on Human adenovirus 5, more than 50 µg/mL. In addition, the IC50 was more than 50 µg/mL in the data set with Human adenovirus 2 and 20 µg/mL (≈ 102 µM) in the data set with Human alphaherpesvirus 1 [5]. For the same molecule, the CC50 at 24 h in data set [1] was 100 µg/mL (≈ 510 µM); in data set [2], 50 µg/mL (≈ 255 µM); in [4] it was 50 µg/mL (≈ 255 µM).

Consider `O=C(O)CCc1ccc(O)c(O)c1` [DIHYDROCAFFEIC ACID], for which the IC50 (in the data set on Cytomegalovirus; in the data set on Echovirus E9; in data set [3]; with Coxsackievirus B3; with Human adenovirus 5; with Human adenovirus 2) was more than 200 µg/mL throughout. Also, the IC50 with Human alphaherpesvirus 1 [5] is more than 200 µg/mL. For the same molecule, the CC50 at 24 h in [1], in data set [2] and in data set [4] was more than 200 µg/mL each time.

As for `CCCC(=O)OCCc1ccc(O)c(O)c1` [HYDROXYTYROSOL BUTANOATE], the IC50 was more than 100 µg/mL in the data set on Cytomegalovirus; more than 100 µg/mL in the data set with Echovirus E9; 100 µg/mL (≈ 446 µM) in the data set on Human alphaherpesvirus 2; more than 100 µg/mL in data set [3]; more than 100 µg/mL in the data set with Coxsackievirus B3; more than 100 µg/mL with Human adenovirus 5. Besides, the IC50 in the data set on Human adenovirus 2 and in the data set with Human alphaherpesvirus 1 [5] was more than 100 µg/mL throughout. For the same molecule, the 50% cytotoxic concentration (CC50) at 24 h in data set [1], in data set [2] and in [4] was 100 µg/mL (≈ 446 µM) throughout.

Turning to `CCCCC(=O)OCCc1ccc(O)c(O)c1`, the IC50 (in the data set on Cytomegalovirus; in the data set with Echovirus E9; in data set [3]; in the data set with Coxsackievirus B3; in the data set with Human adenovirus 5; in the data set on Human adenovirus 2) was more than 25 µg/mL in each case. In addition, the IC50 in the data set with Human alphaherpesvirus 1 [5] stood at 25 µg/mL (≈ 105 µM). The CC50 at 24 h in [1], in data set [2] and in data set [4] was 25 µg/mL (≈ 105 µM) each time.

As for `CCOC(=O)CCc1ccc(O)c(O)c1`, the IC50 in the data set with Cytomegalovirus is 40 µg/mL (≈ 190 µM); in the data set with Echovirus E9 it was more than 75 µg/mL; in the data set with Human alphaherpesvirus 2 it was 60 µg/mL (≈ 285 µM); in [3], more than 75 µg/mL; with Coxsackievirus B3, 20 µg/mL (≈ 95.1 µM); in the data set with Human adenovirus 5, more than 40 µg/mL. The IC50 in the data set on Human adenovirus 2 was more than 40 µg/mL; in the data set with Human alphaherpesvirus 1 [5] it was 15 µg/mL (≈ 71.4 µM). Moreover, the CC50 at 24 h in data set [1] stood at 75 µg/mL (≈ 357 µM); in [2], 40 µg/mL (≈ 190 µM); in [4] it was 40 µg/mL (≈ 190 µM). Moreover, the result in the data set with Human alphaherpesvirus 1 [6], with Human alphaherpesvirus 1 [7] and in the data set on Human alphaherpesvirus 1 [8] was inactive. Moreover, the outcome in the data set with Human alphaherpesvirus 1 [9] and with Human alphaherpesvirus 1 [10] was Active. In addition, the inhibition result with Human alphaherpesvirus 1 [11] was “inactive”.

For `COC(=O)CCc1ccc(O)c(O)c1`, the IC50 in the data set on Cytomegalovirus is 100 µg/mL (≈ 510 µM); in the data set with Echovirus E9, more than 100 µg/mL; in the data set with Human alphaherpesvirus 2, more than 100 µg/mL; in data set [3], more than 100 µg/mL; in the data set with Coxsackievirus B3 it was more than 100 µg/mL; in the data set on Human adenovirus 5, more than 100 µg/mL. Further, the IC50 in the data set with Human adenovirus 2 and with Human alphaherpesvirus 1 [5] was more than 100 µg/mL in each case. In addition, the CC50 at 24 h in [1], in data set [2] and in data set [4] was 100 µg/mL (≈ 510 µM) in each case.

`CCC(=O)OCCc1ccc(O)c(O)c1`: the IC50 with Cytomegalovirus was more than 40 µg/mL; in the data set with Echovirus E9 it was more than 40 µg/mL; in the data set on Human alphaherpesvirus 2 it was 40 µg/mL (≈ 190 µM); in [3] it was more than 40 µg/mL; with Coxsackievirus B3, more than 40 µg/mL; in the data set on Human adenovirus 5, more than 40 µg/mL. For the same molecule, the IC50 is more than 40 µg/mL in the data set with Human adenovirus 2 and 20 µg/mL (≈ 95.1 µM) in the data set on Human alphaherpesvirus 1 [5]. In addition, the CC50 at 24 h in data set [1], in data set [2] and in [4] was 40 µg/mL (≈ 190 µM) each time.

The values are drawn from ChEMBL document CHEMBL3603777, “Carbon nanotubes supported tyrosinase in the synthesis of lipophilic hydroxytyrosol and dihydrocaffeoyl catechols with antiviral activity against DNA and RNA viruses” (Bioorg Med Chem, 2015).
